Results taken from ChEMBL document CHEMBL1687770, “Activity of a trisubstituted pyrrole in inhibiting sporozoite invasion and blocking malaria infection” (2010).
Calls of active or inactive are those of the source. The calls are words filed in the database; no cut-off is given here.

Key:
Plasmodium yoelii [1] = assay: Antimalarial activity against Plasmodium yoelii 17XNL infected in Swiss-Webster mouse liver assessed as reduction liver-stage infection at 50 mg/kg, ip administered 15 mins before infection measured up to 22 days; type: functional, organism-based; set-up: dose 50 mg/kg
How it was run: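 Female Swiss-Webster mice (6–8 weeks, n = 3) received one ip dose of 50 mg/kg in PBS, or PBS alone, before iv infection with P. yoelii 17XNL sporozoites (1 × 10⁴/mouse). The prepatent period was followed by daily Giemsa-stained blood smears.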

Plasmodium berghei [2] = assay: Inhibition of Plasmodium berghei NK65 motility up to 10 uM after 2 hrs; type: functional, organism-based
How it was run: (§1)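 Gliding assay. Slides were coated with anti-CSP MAb 3D11 (10 μg/ml). P. berghei NK65 sporozoites (1 × 10⁴/well) were added with compound at 0.5, 2 or 10 μM in DMEM with 3% BSA and incubated 2 h at 37°C. Wells were fixed with paraformaldehyde and blocked. Trails were stained with biotinylated 3D11 and streptavidin-FITC.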

Plasmodium yoelii [3] = assay: Antimalarial activity against Plasmodium yoelii 17XNL infected in Swiss-Webster mouse liver assessed as reduction of parasite burden at 50 mg/kg, ip administered 15 mins before infection measured up to 22 days relative to PBS treated group; type: functional; details: route intraperitoneal
Plasmodium berghei [4] = assay: Antimalarial activity against Plasmodium berghei NK65 infected in human HepG2 cells assessed as reduction of liver stage parasites level treated for 12 hrs measured 40 hrs after drug washout; type: functional, organism-based
How it was run: (§2)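 P. berghei NK65 sporozoites from mosquito salivary glands (5 × 10⁴/well) added to HepG2 cells seeded the day before in DMEM/10% FCS, with compound at 0.5, 2 or 10 μM. At 12 h p.i. the medium was replaced with compound-free medium. Liver stages at 40 h p.i. were stained with MAb 2E6 and FITC anti-mouse IgG and counted by fluorescence microscopy. At least three experiments, each in duplicate.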

Plasmodium berghei [5] = assay: Antimalarial activity against Plasmodium berghei NK65 infected in human HepG2 cells assessed as reduction of liver stage parasites level at 2 uM treated for 3 hrs measured 40 hrs after drug washout; type: functional, organism-based
How it was run: (§3)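 HepG2 cells were infected with P. berghei NK65 sporozoites (5 × 10⁴/well) in the presence of compound. The compound-containing medium was removed 3 h after infection. Liver stages at 40 h p.i. were immunostained with MAb 2E6 and FITC secondary, then counted by fluorescence microscopy. At least three experiments, in duplicate.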

Plasmodium berghei [6] = assay: Antimalarial activity against Plasmodium berghei NK65 assessed as reduction of number of complex trails up to 10 uM relative to untreated control; type: functional; set-up: scale not given: the % may be the effect or the level left; how it was run: as §1
Plasmodium berghei [7] = assay: Antimalarial activity against Plasmodium berghei NK65 infected in human HepG2 cells assessed as inhibition of sporozoite invasion after 1 hr; type: functional
How it was run: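 HepG2 cells were infected with P. berghei NK65 sporozoites (5 × 10⁴/well) with compound at 0.5, 2 or 10 μM for 1 h at 37°C. Cells were fixed with 4% paraformaldehyde and double-stained to tell intracellular from extracellular sporozoites. Intracellular sporozoites were counted.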

Plasmodium berghei [8] = assay: Antimalarial activity against PbPKG knockout Plasmodium berghei NK65 infected in human HepG2 cells assessed as reduction of liver stage parasites level treated for 3 hrs measured 40 hrs after drug washout; type: functional, organism-based
Plasmodium berghei [9] = assay: Antimalarial activity against PbPKG knockout Plasmodium berghei NK65 infected in human HepG2 cells assessed as reduction of liver stage parasites level treated before infection measured 40 hrs after drug washout; type: functional, organism-based
Plasmodium berghei [10] = assay: Antimalarial activity against Plasmodium berghei NK65 infected in human HepG2 cells assessed as inhibition of transformation of sporozoites into liver stage at 10 uM treated for 3 hrs measured 40 hrs after drug washout; type: functional, organism-based; how it was run: as §3
Plasmodium berghei [11] = assay: Antimalarial activity against Plasmodium berghei NK65 infected in human HepG2 cells assessed as reduction of liver stage parasites level at 2 uM treated for 12 hrs measured 40 hrs after drug washout; type: functional, organism-based; how it was run: as §2
Plasmodium berghei [12] = assay: Antimalarial activity against Plasmodium berghei NK65 infected in human HepG2 cells assessed as inhibition of transformation of sporozoites into liver stage at 10 uM treated 3 hrs after infection measured 40 hrs after drug washout; type: functional, organism-based
How it was run: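 Compound at 10 μM was added to HepG2 cultures 3 h after P. berghei NK65 sporozoite addition. Liver stages were detected at 40 h p.i. by MAb 2E6/FITC immunofluorescence and counted. Compared with untreated wells by t test. At least three experiments, in duplicate.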

Plasmodium berghei [13] = assay: Antimalarial activity against Plasmodium berghei ANKA infected through mosquito bite in C57BL/6 mouse liver assessed as increase of average prepatent period at 50 mg/kg, ip administered first dose 15 mins before infection and second and third doses given 6 hrs and 12 hrs postinfection measured up to 22 days (reference value: 2.66 +/- 0.57 days); details: route intraperitoneal
Plasmodium yoelii [14] = assay: Antimalarial activity against Plasmodium yoelii 17XNL infected in Swiss-Webster mouse liver assessed as prevention of appearance of blood-stage parasites at 50 mg/kg, ip administered first dose 15 mins before infection and second and third doses given 6 hrs and 12 hrs postinfection measured up to 22 days; type: functional, organism-based; set-up: dose 50 mg/kg
How it was run: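 Female Swiss-Webster mice (6–8 weeks, n = 10) were given 50 mg/kg ip in PBS, or PBS alone. Doses were given 15 min before iv injection of P. yoelii 17XNL sporozoites (5 × 10³/mouse), then at 6 h and 12 h p.i. Blood-stage parasites were checked daily on Giemsa-stained smears for up to 3 weeks.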

Plasmodium yoelii [15] = assay: Antimalarial activity against Plasmodium yoelii infected in Swiss-Webster mouse liver assessed as reduction of parasite burden at 50 mg/kg, ip administered 15 mins before infection measured up to 22 days relative to PBS treated group; details: route intraperitoneal

CN1CCC(c2cc(-c3ccncc3)c(-c3ccc(F)cc3)[nH]2)CC1
Activity (Plasmodium yoelii [1]): Active | inhibition (Plasmodium berghei [2]): inactive | fold change (FC) (Plasmodium yoelii [3]): >1000 | Activity (Plasmodium berghei [4]): Dose dependent effect | Activity (Plasmodium berghei [5]): Active | Activity (Plasmodium berghei [6]): 50% | INH (Plasmodium berghei [7]): >1 µM | Activity (Plasmodium berghei [8]): Active | Activity (Plasmodium berghei [9]): inactive | inhibition (Plasmodium berghei [10]): Active | Activity (Plasmodium berghei [11]): Active | inhibition (Plasmodium berghei [12]): inactive | Time (Plasmodium berghei [13]): 5.33 days | Activity (Plasmodium yoelii [14]): Active | fold change (FC) (Plasmodium yoelii [15]): >1000
